Read-outs that look alike come from different tables or passages of the source.
Experiments:
[1] = target: T1, SV2A (Macaca mulatta, UniProt H9EQH8); format: in vivo, rhesus monkeys (Macaca mulatta); conditions: for Regional distribution volume (VT): 1TC model; for Regional non-displaceable binding potential (BPND): baseline scans (n = 4), reference region centrum semiovale
Procedure, shortened: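 Fasted rhesus monkeys were immobilised with ketamine (10 mg/kg im) and maintained on isoflurane (1.5–2.5% in oxygen). Radiotracer was infused iv over 3 min after a transmission scan, and dynamic list-mode data were collected for 120 min. MR-defined ROIs gave time–activity curves. VT came from a 1TC model with metabolite-corrected arterial plasma input, and BPND from VT with centrum semiovale as reference.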

[2] = target: human SV2A protein; conditions: cited from earlier work
[3] = target: T1, SV2A; assay: SV2A occupancy from occupancy plot; format: in vivo, rhesus monkeys (Macaca mulatta); conditions: 0.15 mg/kg UCB-J, 10 min before 5-[^18F]UCB-J injection
Procedure, shortened: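 Baseline and blocking PET scans were run with iv radiotracer and arterial input. Regional VT came from 1TC kinetic modelling. Occupancy was derived from an occupancy plot of baseline regional VT against the baseline-minus-blocking VT difference.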

[4] = target: T1, SV2A; conditions: same dose of UCB-J (0.15 mg/kg), measured with [^11C]UCB-J; cited from earlier work
[5] = Plasma metabolite analysis; format: in vivo, rhesus monkeys (Macaca mulatta); conditions: 30 min after injection; rhesus monkey arterial plasma; n = 4
[6] = Radiotracer free fraction; format: in vitro ADME, rhesus monkeys (Macaca mulatta); conditions: ultrafiltration; rhesus monkey plasma; n = 4
Procedure, shortened: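 Plasma ultrafiltration was used. fP was taken as filtrate radioactivity concentration divided by total plasma activity, measured in triplicate per scan.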

[7] = baseline scan, centrum semiovale
[8] = baseline scan, cingulate cortex
[9] = baseline scan, nucleus accumbens
[10] = baseline scan, occipital cortex

T1 sequence (H9EQH8 1-742): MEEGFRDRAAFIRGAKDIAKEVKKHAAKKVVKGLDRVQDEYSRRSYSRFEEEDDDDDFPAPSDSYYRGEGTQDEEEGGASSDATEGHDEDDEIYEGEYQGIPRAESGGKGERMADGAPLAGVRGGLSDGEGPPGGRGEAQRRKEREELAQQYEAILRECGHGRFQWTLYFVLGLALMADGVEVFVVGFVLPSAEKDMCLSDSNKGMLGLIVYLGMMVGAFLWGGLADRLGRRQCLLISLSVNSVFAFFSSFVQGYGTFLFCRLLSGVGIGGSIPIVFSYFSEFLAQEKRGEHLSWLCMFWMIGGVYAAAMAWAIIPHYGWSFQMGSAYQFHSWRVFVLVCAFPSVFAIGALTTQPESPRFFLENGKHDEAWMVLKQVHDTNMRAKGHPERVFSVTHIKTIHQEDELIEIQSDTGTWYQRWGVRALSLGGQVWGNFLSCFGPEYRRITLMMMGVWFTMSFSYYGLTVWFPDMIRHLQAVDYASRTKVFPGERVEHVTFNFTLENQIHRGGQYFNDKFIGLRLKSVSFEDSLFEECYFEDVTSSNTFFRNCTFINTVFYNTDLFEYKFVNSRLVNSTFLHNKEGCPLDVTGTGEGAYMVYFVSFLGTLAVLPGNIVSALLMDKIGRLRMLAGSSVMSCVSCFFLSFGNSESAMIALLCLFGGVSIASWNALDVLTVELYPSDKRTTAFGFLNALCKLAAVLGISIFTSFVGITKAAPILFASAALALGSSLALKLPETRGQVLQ

SMILES	Regional distribution volume (VT) ([1]; baseline scan, amygdala)	Regional distribution volume (VT) ([1]; baseline scan, brainstem)	Regional distribution volume (VT) ([1]; baseline scan, caudate)	Regional distribution volume (VT) [1, 7]	Regional distribution volume (VT) ([1]; baseline scan, cerebellum)	Regional distribution volume (VT) [1, 8]	Regional distribution volume (VT) ([1]; baseline scan, frontal cortex)	Regional distribution volume (VT) ([1]; baseline scan, globus pallidus)	Regional distribution volume (VT) ([1]; baseline scan, hippocampus)	Regional distribution volume (VT) ([1]; baseline scan, insula)	Regional distribution volume (VT) [1, 9]	Regional distribution volume (VT) [1, 10]	Regional distribution volume (VT) ([1]; baseline scan, pons)	Regional distribution volume (VT) ([1]; baseline scan, putamen)	Regional distribution volume (VT) ([1]; baseline scan, temporal cortex)	Regional distribution volume (VT) ([1]; baseline scan, thalamus)	pIC50, binding affinity to human SV2A protein [2]	further results
Cc1cnccc1CN1C[C@H](c2cc(F)c(F)c([18F])c2)CC1=O [(S)-5-[^18F]3, 4-(3,4-Difluoro-5-(fluoro-^18F)phenyl)-1-((3-methylpyridin-4-yl)methyl)pyrrolidin-2-one]	5.0 mL/cm^−3	5.7 mL/cm^−3	6.6 mL/cm^−3	6.9 mL/cm^−3	5.7 mL/cm^−3	7.2 mL/cm^−3	7.2 mL/cm^−3	6.3 mL/cm^−3	5.7 mL/cm^−3	6.8 mL/cm^−3	6.3 mL/cm^−3	6.6 mL/cm^−3	6.1 mL/cm^−3	6.6 mL/cm^−3	6.5 mL/cm^−3	6.3 mL/cm^−3		specific binding in brain ([1]; baseline scan, n = 1): lack of specific binding
Cc1cnccc1CN1C[C@H](c2cc(F)c(F)c(F)c2)CC1=O [(S)-enantiomer]																	7.1	
CC[C@@H](C(N)=O)N1CCCC1=O [levetiracetam]																		displacement of [^18F]UCB-J binding ([1]; levetiracetam 30 mg/kg i.v. at 90 min after radiotracer administration, 180-min scan with 5-[^18F]UCB-J): rapid reduction in radiotracer binding
Cc1cnccc1CN1C[C@@H](c2cc(F)c(F)c(F)c2)CC1=O [UCB-J]																	8.2	SV2A occupancy by UCB-J [3]: 73%; SV2A occupancy by UCB-J [4]: 87%
[11CH3]c1cnccc1CN1C[C@@H](c2cc(F)c(F)c(F)c2)CC1=O [[^11C]UCB-J]	24.1 ± 2.2 mL/cm^−3	20.1 ± 2.8 mL/cm^−3	40.3 ± 6.1 mL/cm^−3	11.1 ± 1.6 mL/cm^−3	30.5 ± 3.5 mL/cm^−3	47.3 ± 7.5 mL/cm^−3	48.9 ± 7.4 mL/cm^−3	24.5 ± 3.1 mL/cm^−3	31.3 ± 2.3 mL/cm^−3	47.7 ± 7.5 mL/cm^−3	45.7 ± 6.2 mL/cm^−3	45.1 ± 6.9 mL/cm^−3	19.8 ± 2.7 mL/cm^−3	40.1 ± 6.8 mL/cm^−3	42.8 ± 6.7 mL/cm^−3	36.2 ± 5.2 mL/cm^−3		intact parent radiotracer in plasma (parent fraction) [5]: 47 ± 12%; plasma free fraction (fp) [6]: 43 ± 5%; Regional non-displaceable binding potential (BPND) ([1]; amygdala): 1.2 ± 0.4; Regional non-displaceable binding potential (BPND) ([1]; brainstem): 0.8 ± 0.2; Regional non-displaceable binding potential (BPND) ([1]; caudate): 2.7 ± 0.7; Regional non-displaceable binding potential (BPND) ([1]; cerebellum): 1.8 ± 0.3; Regional non-displaceable binding potential (BPND) ([1]; cingulate cortex): 3.3 ± 0.9; Regional non-displaceable binding potential (BPND) ([1]; frontal cortex): 3.5 ± 0.9; Regional non-displaceable binding potential (BPND) ([1]; globus pallidus): 1.2 ± 0.2; Regional non-displaceable binding potential (BPND) ([1]; hippocampus): 1.9 ± 0.3; Regional non-displaceable binding potential (BPND) ([1]; insula): 3.3 ± 0.8; Regional non-displaceable binding potential (BPND) ([1]; nucleus accumbens): 3.2 ± 0.7; Regional non-displaceable binding potential (BPND) ([1]; occipital cortex): 3.1 ± 0.7; Regional non-displaceable binding potential (BPND) ([1]; pons): 0.8 ± 0.2; Regional non-displaceable binding potential (BPND) ([1]; putamen): 2.6 ± 0.5; Regional non-displaceable binding potential (BPND) ([1]; temporal cortex): 2.9 ± 0.6; Regional non-displaceable binding potential (BPND) ([1]; thalamus): 2.3 ± 0.7; BPND values in all brain regions ([1]; baseline scans, all brain regions): > 0.75

Source: publication PMC6810698 (European journal of nuclear medicine and molecular imaging, 2019)
